Cl transport mod: KCC2 (human) Cl- transport modulation; actives 2.2% (n = 190,000); B-score of Tl+ flux slope (higher = more flux/activation; lower = inhibition) at 10 µM; KCC2 cells, thallium flux FluoZin-2 fluorescence; Q9H2X9;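 active = thallium flux slope and its plate-corrected score both differing from the plate sample mean at a set confidence after two filtering rounds, in either direction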;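 also: slope of fluorescence scaled to starting intensity during 10 to 20 s after thallium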
WT yeast gro inh: growth inhibition of WT yeast, mitochondrial fusion screen. mitochondrial fusion phenotypic screen, WT strain. inhibition, % at 10 µM. actives 2.1% (n = 190,000). AID 1362; in the data active = inhibition above about 58%; tested in S. cerevisiae
14-3-3 Bad inh: disrupts binding of bovine 14-3-3 zeta to phospho-Bad peptide; P63103; TR-FRET 14-3-3zeta/Dy647-pBad peptide displacement, 1 h; inhibition, % at 21.7 µM; actives 0.71% (n = 220,000); AID 781;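 active = inhibition above about 70%, limit read from the data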;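 also: 0% = full 14-3-3 plus peptide FRET controls and 100% = background without 14-3-3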
Target sequence (P63103 whole entry, looked up): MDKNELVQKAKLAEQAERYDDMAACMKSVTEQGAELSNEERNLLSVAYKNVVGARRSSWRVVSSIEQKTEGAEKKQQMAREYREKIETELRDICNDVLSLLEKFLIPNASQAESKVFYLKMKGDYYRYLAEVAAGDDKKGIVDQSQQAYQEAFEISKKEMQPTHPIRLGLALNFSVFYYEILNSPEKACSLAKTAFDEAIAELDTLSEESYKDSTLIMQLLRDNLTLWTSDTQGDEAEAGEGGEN
RBBP9 inh: human RBBP9 hydrolase inhibition; recombinant RBBP9, FP-Rh probe fluorescence polarization; actives 0.2% (n = 220,000); inhibition, % at 7.94 µM;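 active = inhibition above the campaign mean of all tested compounds plus 3 SD, cut at about 14% in these data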;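 also: plate controls were DMSO wells with RBBP9 for no effect and wells lacking RBBP9 protein for full effect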
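System: RBBP9 protein / Buffer or medium: Tris/NaCl buffer pH 8.0 with 0.1% Pluronic / Probe or stimulus: Serine-hydrolase probe FP-Rh, 375 nM pre-mixing / Dosing: 7.94 µM single dose, 0.794% DMSO / Times: enzyme-compound preincubation 30 min, then probe labeling 45 min, 25 °C / Technique: fluorescence polarization (mP), excitation 525 nm, emission 598 nm / Replication: singlicate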
p47phox inh: blocks human p47phox regulatory protein of NADPH oxidases | AID 1274 | p47phox/p22phox peptide binding, fluorescence polarization, 2 h | actives 0.53% (n = 220,000) | inhibition, % at 24.7 µM | P14598;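 active = inhibition above about 30%, limit read from the data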;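 also: 0% = p47phox with labelled peptide and 100% = labelled peptide alone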
Target sequence (P14598 whole entry, looked up): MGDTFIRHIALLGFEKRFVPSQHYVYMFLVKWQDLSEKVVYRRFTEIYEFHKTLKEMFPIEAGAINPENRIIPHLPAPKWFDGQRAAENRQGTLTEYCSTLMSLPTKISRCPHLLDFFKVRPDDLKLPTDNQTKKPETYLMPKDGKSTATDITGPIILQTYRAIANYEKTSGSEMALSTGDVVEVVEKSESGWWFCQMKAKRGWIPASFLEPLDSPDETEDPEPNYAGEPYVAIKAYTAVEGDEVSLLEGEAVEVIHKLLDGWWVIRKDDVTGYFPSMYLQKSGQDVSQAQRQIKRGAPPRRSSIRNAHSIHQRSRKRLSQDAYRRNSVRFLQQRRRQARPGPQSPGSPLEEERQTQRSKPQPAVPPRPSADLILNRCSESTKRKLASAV
ROMK mod: modulators of human ROMK potassium channel; actives 2% (n = 130,000); Tet-inducible ROMK, thallium flux fluorescence; actives lie on both sides; P48048; B-score at 10 µM;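 active = signal ratio slope over the read window, or its plate-corrected B-score, at least 3 SD from the plate mean, either direction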;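 also: B-score of the F/F0 ratio slope over 7 to 12 s after thallium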
KCC2 secondary: KCC2 (human) modulation, secondary assay; shares compounds with Cl transport mod; actives 15% (n = 3,700); normalised thallium flux (F/F0 slope) at 10 µM; HEK293-KCC2, thallium flux, FluoZin2 fluorescence; stronger effect = higher value;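 active = thallium flux slope above the same plate's solvent-only control mean plus 3 SD; inconclusive = the two replicate wells disagree; inactive = no significant difference from solvent-only control wells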
KCC2 bumet counter: bumetanide-insensitive thallium flux in KCC2 cells with ouabain, counter-screen | shares compounds with Cl transport mod | HEK293-KCC2 + bumetanide/ouabain, thallium flux FluoZin2; stronger effect = higher value | normalized thallium flux at 10 µM | actives 49% (n = 3,700);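 active = thallium entry rate above the same plate's blocked-transporter control wells by more than 3 SD; inconclusive = the two repeat wells disagree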;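 also: raw slope of fluorescence over initial fluorescence between 10 and 20 s after thallium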
KCC2 sec2: confirmation of human KCC2 transport modulators | AID 1715 | normalized thallium flux at 10 µM | actives 23% (n = 3,700) | shares compounds with Cl transport mod | HEK293-KCC2, thallium flux FluoZin2 fluorescence; actives lie on both sides; F/F0 rise rate, 10–20 s post-thallium;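 active = thallium flux slope more than 3 SD above or below the plate's solvent-only control mean, mostly below; inconclusive = the two repeat wells disagreed; inactive = no significant shift from solvent-only controls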;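 also: raw slope with 0.1% DMSO as baseline and bumetanide as block control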
HEK counter1: counter-screen for KCC2 modulators: effect in parental HEK293 cells. shares compounds with Cl transport mod. thallium flux FluoZin2, ouabain; baseline-ratio fluorescence slope, 10–20 s after thallium. thallium flux rate (normalised fluorescence) at 10 µM. actives 46% (n = 3,700);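 active = thallium flux rate significantly above the same plate's solvent-only control wells, beyond their mean plus 3 SD; inconclusive = the two replicate wells gave conflicting results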
KCC2 retest ouab: confirmation of human KCC2 modulators with ouabain; shares compounds with Cl transport mod; HEK293-KCC2, thallium flux FluoZin2 fluorescence; bidirectional: low = inhibitor, high = activator; raw Tl+ flux slope (below DMSO = inhibition, above = activation) at 10 µM; actives 48% (n = 3,700);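 active = thallium flux slope beyond 3 SD from same-plate DMSO control mean in most replicates, usually higher, sometimes lower; inconclusive = repeat tests gave conflicting results; inactive = no significant difference from controls in most replicates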;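 also: slope of initial-normalized fluorescence between seconds 10 and 20 after thallium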
HEK293 Tl flux2: counter-screen for KCC2 modulators: effect in parental HEK293 cells; actives 33% (n = 3,700); thallium flux FluoZin-2 fluorescence slope; thallium flux slope at 10 µM; shares compounds with Cl transport mod;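 active = thallium flux slope above the same plate's solvent-control mean plus 3 SD in both duplicate wells; inconclusive = duplicate wells that disagreed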;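 also: run without ouabain in cells lacking the KCC2 cotransporter; slope of fluorescence scaled to its starting value between 10 and 20 s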
Starred values were filed as active, the others as inactive; ? = inconclusive; . = no result given. Shown are actives, neighbours in structure and some others; about 5.8% of the full set was active somewhere.

SMILES	Cl transport mod	WT yeast gro inh	14-3-3 Bad inh	RBBP9 inh	p47phox inh	ROMK mod	KCC2 secondary	KCC2 bumet counter	KCC2 sec2	HEK counter1	KCC2 retest ouab	HEK293 Tl flux2
CN(Cc1ccccc1)c1nc2nonc2nc1N1CCCC(CN2CCCC2=O)C1 (stereo not drawn)	-5.4*	.	3	6	6	.	0.016	0.0045	0.019*	0.0071	0.013	0.0096
COCCNC(=O)/C=C/c1c(Cl)cccc1Cl	2	9	8	-9	-4	-0.17	.	.	.	.	.	.
Cc1nn(-c2ccccc2)nc1C(=O)Nc1nnc(C(F)(F)F)s1	24*	.	-1	1	-9	.	0.016*	0.049*	0.033	0.019*	0.04*	0.013*
Cc1sc(NC(=O)CSC2=NCCS2)nc1-c1ccccc1	.	24	9	-6	-6	-0.25	0.0078	0.0041	0.033	0.0039	0.019	0.011
CCOC(=O)c1[nH]c(C=O)c(C(=O)OCC)c1C	26*	-9	2	-4	-10	.	0.0059	0.051*	0.04*	0.029*	0.044*	0.031*
CN1CCN(C(=S)NC(=O)c2ccc(-c3ccccc3)cc2)CC1	27*	10	-13	-2	-11	0.71	0.03*	0.065*	?	0.034*	0.036*	0.038*
O=C(CN(c1ccc2c(c1)OCCO2)S(=O)(=O)c1ccccc1)N1CCN(Cc2ccccc2)CC1	-4.1*	11	6	-3	6	-1.2	0.0061	?	0.023*	0.0072	?	0.01
Clc1ccc(Oc2nc(N3CCOCC3)nc(N3CCOCC3)n2)cc1	7.6*	6	-9	0	-8	-0.68	0.0091	0.0068	0.03	0.0074	0.021	?
O=C(Nc1ccc(N2CCOCC2)cc1)C1CC(O)CN1S(=O)(=O)c1ccc(Cl)cc1 (stereo not drawn)	0.19	13	-12	-4	-18	3.5	.	.	.	.	.	.
CSc1nc(SC(C)C(=O)O)c2c3c(sc2n1)COC(C)(C)C3 (stereo not drawn)	4.8*	.	6	-2	-1	0.5	0.0054	0.02*	?	0.032*	0.034*	0.021*
CS(=O)(=O)Nc1ccc(C2=NN(S(=O)(=O)c3ccc(F)cc3)C(c3ccco3)C2)cc1 (stereo not drawn)	-0.4	4	6	-7	-11	0.49	.	.	.	.	.	.
Cc1nc(N2CCN(C(=O)c3ccco3)CC2)c2c3c(sc2n1)CCCC3	-0.42	37	-8	2	-5	.	.	.	.	.	.	.
CSc1nc(C)nc(N/C=C(\C#N)S(=O)(=O)c2ccccc2Cl)n1	-2.8	.	2	-2	2	.	.	.	.	.	.	.
CC(C)(C)NC(=O)C(c1ccncc1)N(Cc1ccco1)C(=O)c1ccc(-c2ccccc2)[nH]1 (stereo not drawn)	-5*	-27	-11	-1	-16	-1.9	0.0057	0.0052	0.024*	0.0076	?	0.011
NC(=O)c1sc(-c2ccsc2)cc1NS(=O)(=O)c1ccc(C(F)(F)F)cc1	-5.4*	.	6	2	-14	0.2	0.0074	0.0061	0.03	0.0069	0.012*	0.011
O=C(NC(=S)N1CCCCCC1)c1ccccc1Cl	23*	-15	-22	-6	-5	0.31	0.025*	0.054*	0.038	0.024*	0.048*	0.014*
O=C(/C=C/c1ccccc1)Nc1ccc(Cl)cn1	-0.51	4	-4	1	-14	3.2	.	.	.	.	.	.
O=c1[nH]c(-c2ccc(F)cc2)nc2c1sc(=S)n2-c1ccccc1	-0.77	12	-6	-8	-13	.	.	.	.	.	.	.
COc1ccc(NC(=O)/C(=C/c2cccnc2)NC(=O)c2cccs2)cc1	-1.1	5	0	-11	-2	0.03	.	.	.	.	.	.
CC1=NN(c2ccccc2)C(=O)C1C(=O)c1ccccc1 (stereo not drawn)	2	-10	2	-8	-6	.	.	.	.	.	.	.
Brc1csc(/C=N/Nc2nc3ccccc3s2)c1	0.34	24	-8	8	-38	.	.	.	.	.	.	.
CC(=O)c1c(C)[nH]c(-c2ccccc2)nc1=S	14*	.	-1	-12	-11	.	0.017*	0.022*	0.031	0.013*	0.025	?
Nc1cc(=O)nc(SCC(=O)Nc2ccccc2Cl)n1-c1ccccc1	1.3	14	3	-6	1	1	.	.	.	.	.	.
Cc1onc(-c2ccccc2Cl)c1C(=O)Oc1cccc2cccnc12	-2.5	-8	-15	-2	-1	-0.34	.	.	.	.	.	.
O=C(NCC1CCCO1)C(c1cccs1)N(C(=O)c1ccc(-c2ccccc2)[nH]1)C1CCCC1 (stereo not drawn)	-5.7*	27	0	-1	-97	.	0.01	0.0064	?	0.0068	0.015*	0.011
SMILES	Cl transport mod	WT yeast gro inh	14-3-3 Bad inh	RBBP9 inh	p47phox inh	ROMK mod	KCC2 secondary	KCC2 bumet counter	KCC2 sec2	HEK counter1	KCC2 retest ouab	HEK293 Tl flux2
C/C(=N\NC(=S)Nc1ccc(C)cc1)c1cccc(N)c1	9.4*	6	-21	-8	-1	0.26	0.018*	0.053*	0.035	0.063*	0.048*	0.017*
COc1ccc(/C=C(\C#N)C(=O)Nc2cccnc2)cc1	0.78	-3	-2	-5	-30	0.18	.	.	.	.	.	.
COc1ccc(Nc2nc(N3CCCC3)nc(N3CCCC3)n2)c(OC)c1	-2.4*	43	-10	6	-12	-1.1	?	0.0066	0.034	0.0082	0.023	0.011
O=[N+]([O-])c1cccc(-c2noc(-c3cccs3)n2)c1	-0.64	.	-11	2	-2	.	.	.	.	.	.	.
O=C(/C=C/c1ccccc1)Nc1scc(-c2ccccc2)c1C(=O)O	-7.1*	-23	-6	6	-6	0.25	0.0092	?	0.026*	0.008	0.013*	0.011
COc1ccc(N(CC(=O)Nc2cc([N+](=O)[O-])ccc2C)S(C)(=O)=O)cc1OC	0.74	.	1	-7	7	.	.	.	.	.	.	.
CCSc1nnc(-c2cc(Br)ccc2N=Cc2c(C)[nH]n(-c3ccccc3)c2=O)c(=O)[nH]1	4.6*	17	-7	2	-12	3	0.0067	0.014*	0.028	0.013*	0.02	0.012*
Cc1ccc(F)cc1NC(=O)C1CC(=O)N(CCc2ccccc2)C1 (stereo not drawn)	-0.69	-6	-2	-14	13	-1.6	.	.	.	.	.	.

Source: PubChem BioAssay
